Experimental data published in ChEMBL document CHEMBL5260806, “Hydrogen peroxide activated quinone methide precursors with enhanced DNA cross-linking capability and cytotoxicity towards cancer cells” (Eur J Med Chem, 2017).
Activity calls are given as the source filed them. The rule behind the calls is not given here.

Experiments:
[1] = tested on: NCI-H23; test: Anticancer activity against human NCI-H23 cells assessed as cell growth inhibition at 10 uM incubated for 48 hrs by sulforhodamine B assay; assay type: functional; settings: read-out: GI
Outline: (§1)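 NCI DTP 60-cell-line screen run at National Cancer Institute. Cells grown in RPMI 1640 with 5% fetal bovine serum and 2 mM L-glutamine, seeded at 5,000–40,000 cells/well depending on doubling time. Single-dose screen at 10 µM gives growth percentage; dose-response series gives GI50.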

[2] = tested on: UACC-62; test: Anticancer activity against human UACC-62 cells assessed as cell growth inhibition at 10 uM incubated for 48 hrs by sulforhodamine B assay; assay type: functional; settings: read-out: GI
[3] = tested on: A498; test: Anticancer activity against human A498 cells assessed as cell growth inhibition incubated for 48 hrs by sulforhodamine B assay; assay type: functional
Outline: (§2)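 NCI-60 screen: cell lines grown in RPMI 1640 with 5% FBS and 2 mM L-glutamine, plated in 96-well plates at 5,000–40,000 cells/well depending on doubling time. Each line has one single-dose arm at 10 µM and one dose-response arm giving GI50.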

[4] = tested on: SF-539; test: Anticancer activity against human SF-539 cells assessed as cell growth inhibition incubated for 48 hrs by sulforhodamine B assay; assay type: functional; outline: as §1
[5] = tested on: IGROV-1; test: Anticancer activity against human IGROV-1 cells assessed as cell growth inhibition at 10 uM incubated for 48 hrs by sulforhodamine B assay; assay type: functional; settings: read-out: GI; outline: as §2
[6] = tested on: SK-OV-3; test: Anticancer activity against human SK-OV-3 cells assessed as cell growth inhibition incubated for 48 hrs by sulforhodamine B assay; assay type: functional
[7] = tested on: T47D; test: Anticancer activity against human T47D cells assessed as cell growth inhibition incubated for 48 hrs by sulforhodamine B assay; assay type: functional
[8] = tested on: DU-145; test: Anticancer activity against human DU-145 cells assessed as cell growth inhibition at 10 uM incubated for 48 hrs by sulforhodamine B assay; assay type: functional; settings: read-out: GI; outline: as §2
[9] = tested on: MDA-MB-231; test: Anticancer activity against human MDA-MB-231 cells assessed as cell growth inhibition at 10 uM incubated for 48 hrs by sulforhodamine B assay; assay type: functional; settings: read-out: GI; outline: as §1
[10] = tested on: MDA-MB-468; test: Anticancer activity against human MDA-MB-468 cells assessed inhibition of cell growth after 48 hrs by CellTiter-Glo luminescent assay; assay type: functional, cell-based; settings: MDA-MB-468, 48 h
Outline: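 Cells grown in RPMI 1640 with 5% fetal bovine serum and 2 mM L-glutamine, seeded at 5,000–10,000 cells/well in 384-well plates, preincubated 2–3 h at 37°C, 5% CO2. DMSO stocks (20 mM) serially diluted 2-fold ten times, then added at 1:100. Exposure 48 h at 37°C. Viability read by CellTiter-Glo luminescence after 10 min at room temperature; IC50 derived.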

[11] = tested on: SNB-75; test: Anticancer activity against human SNB-75 cells assessed as cell growth inhibition incubated for 48 hrs by sulforhodamine B assay; assay type: functional
[12] = tested on: 786-0; test: Anticancer activity against human 786-0 cells assessed as cell growth inhibition incubated for 48 hrs by sulforhodamine B assay; assay type: functional; outline: as §2
[13] = tested on: RPMI-8226; test: Anticancer activity against human RPMI-8226 cells assessed as cell growth inhibition incubated for 48 hrs by sulforhodamine B assay; assay type: functional; outline: as §1
[14] = tested on: HL-60; test: Anticancer activity against human HL-60 cells assessed as cell growth inhibition at 10 uM incubated for 48 hrs by sulforhodamine B assay; assay type: functional; settings: read-out: GI; outline: as §2
[15] = tested on: A498; test: Anticancer activity against human A498 cells assessed as cell growth inhibition at 10 uM incubated for 48 hrs by sulforhodamine B assay; assay type: functional; settings: read-out: GI; outline: as §2
[16] = tested on: U-251; test: Anticancer activity against human U-251 cells assessed as cell growth inhibition incubated for 48 hrs by sulforhodamine B assay; assay type: functional
[17] = tested on: SF-295; test: Anticancer activity against human SF-295 cells assessed as cell growth inhibition incubated for 48 hrs by sulforhodamine B assay; assay type: functional; outline: as §1
[18] = tested on: HCT-116; test: Anticancer activity against human HCT-116 cells assessed as cell growth inhibition incubated for 48 hrs by sulforhodamine B assay; assay type: functional; outline: as §2
[19] = tested on: T47D; test: Anticancer activity against human T47D cells assessed as cell growth inhibition at 10 uM incubated for 48 hrs by sulforhodamine B assay; assay type: functional; settings: read-out: GI
[20] = tested on: SNB-19; test: Anticancer activity against human SNB-19 cells assessed as cell growth inhibition at 10 uM incubated for 48 hrs by sulforhodamine B assay; assay type: functional; settings: read-out: GI
[21] = tested on: HCT-15; test: Anticancer activity against human HCT-15 cells assessed as cell growth inhibition at 10 uM incubated for 48 hrs by sulforhodamine B assay; assay type: functional; settings: read-out: GI; outline: as §2
[22] = tested on: SK-MEL-5; test: Anticancer activity against human SK-MEL-5 cells assessed as cell growth inhibition incubated for 48 hrs by sulforhodamine B assay; assay type: functional; outline: as §1
[23] = tested on: CLL cell; test: Induction of DNA damage in chronic lymphocytic leukemia patient lymphocytes assessed as apoptosis rate at 10 uM after 24 hrs by annexin/PI staining based flow cytometry; assay type: functional; settings: Homo sapiens
[24] = tested on: TK-10; test: Anticancer activity against human TK-10 cells assessed as cell growth inhibition at 10 uM incubated for 48 hrs by sulforhodamine B assay; assay type: functional; settings: read-out: GI
[25] = tested on: HT-29; test: Anticancer activity against human HT-29 cells assessed as cell growth inhibition at 10 uM incubated for 48 hrs by sulforhodamine B assay; assay type: functional; settings: read-out: GI; outline: as §2
[26] = tested on: LOX IMVI; test: Anticancer activity against human LOX IMVI cells assessed as cell growth inhibition incubated for 48 hrs by sulforhodamine B assay; assay type: functional; outline: as §2
[27] = tested on: TK-10; test: Anticancer activity against human TK-10 cells assessed inhibition of cell growth after 48 hrs by CellTiter-Glo luminescent assay; assay type: functional, cell-based; settings: TK-10, 48 h
Outline: (§3)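 Renal lines grown in RPMI 1640 with 5% FBS and 2 mM L-glutamine, seeded into 384-well plates at 5,000–10,000 cells/well, held 2–3 h at 37 °C, 5% CO2. DMSO stocks (20 mM) serially halved ten times and added at 1:100. Cells exposed 48 h at 37 °C; CellTiter-Glo added, 10 min at room temperature, luminescence read.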

[28] = tested on: NCI-H23; test: Anticancer activity against human NCI-H23 cells assessed as cell growth inhibition incubated for 48 hrs by sulforhodamine B assay; assay type: functional; outline: as §1
[29] = tested on: NCI-H226; test: Anticancer activity against human NCI-H226 cells assessed as cell growth inhibition at 10 uM incubated for 48 hrs by sulforhodamine B assay; assay type: functional; settings: read-out: GI; outline: as §1
[30] = tested on: DNA; test: Potentiation of H2O2 induced [32P]-labeled 49-mer oligonucleotide duplex DNA 25 (unknown origin) interstrand cross-linking at pH 8 in phosphate buffer solution assessed as rate constant and measured for 24 hrs by PAGE analysis; assay type: functional
[31] = tested on: DNA; test: Induction of [32P]-labeled 49-mer oligonucleotide duplex DNA 25 (unknown origin) interstrand cross-linking at 2 mM for 24 hrs without H2O2 by PAGE; assay type: functional
[32] = tested on: OVCAR-4; test: Anticancer activity against human OVCAR-4 cells assessed as cell growth inhibition at 10 uM incubated for 48 hrs by sulforhodamine B assay; assay type: functional; settings: read-out: GI; outline: as §1
[33] = tested on: UO-31; test: Anticancer activity against human UO-31 cells assessed inhibition of cell growth after 48 hrs by CellTiter-Glo luminescent assay; assay type: functional, cell-based; settings: UO-31, 48 h; outline: as §3
[34] = tested on: CAKI-1; test: Anticancer activity against human CAKI-1 cells assessed as cell growth inhibition incubated for 48 hrs by sulforhodamine B assay; assay type: functional; outline: as §2
[35] = tested on: ACHN; test: Anticancer activity against human ACHN cells assessed as cell growth inhibition at 10 uM incubated for 48 hrs by sulforhodamine B assay; assay type: functional; settings: read-out: GI; outline: as §2
[36] = tested on: MCF7; test: Anticancer activity against human MCF7 cells assessed as cell growth inhibition incubated for 48 hrs by sulforhodamine B assay; assay type: functional; outline: as §1

- GI50 [6]: 2000 nM
- GI50 [7]: 2000 nM
- IC50 [10]: 9000 nM
- GI50 [12]: 2000 nM
- GI50 [13]: 2000 nM
- GI50 [16]: 2000 nM
- GI50 [18]: 2000 nM
- GI50 [22]: 2000 nM
- GI50 [28]: 2000 nM
- GI50 [36]: 2000 nM
Structure (SMILES): COc1cc(CBr)c(B2OC(C)(C)C(C)(C)O2)c(CBr)c1
- inhibition of growth at 10 µM [1]: < 50%
- inhibition of growth at 10 µM [2]: < 50%
- GI50 [3]: 2000 nM
- GI50 [4]: 2000 nM
- inhibition of growth at 10 µM [5]: < 50%
- inhibition of growth at 10 µM [8]: < 50%
- inhibition of growth at 10 µM [9]: < 50%
- GI50 [11]: 2000 nM
- inhibition of growth at 10 µM [14]: < 50%
- inhibition of growth at 10 µM [15]: < 50%
- GI50 [17]: 2000 nM
- inhibition of growth at 10 µM [19]: < 50%
- inhibition of growth at 10 µM [20]: < 50%
- inhibition of growth at 10 µM [21]: < 50%
- Activity [23]: Active
- inhibition of growth at 10 µM [24]: < 50%
- inhibition of growth at 10 µM [25]: < 50%
- GI50 [26]: 2000 nM
- IC50 [27]: 16200 nM
- inhibition of growth at 10 µM [29]: < 50%
- Ka [30]: 0.000237 s⁻¹
- Activity [31]: 0%
- inhibition of growth at 10 µM [32]: < 50%
- IC50 [33]: 10800 nM
- GI50 [34]: 2000 nM
- inhibition of growth at 10 µM [35]: < 50%
